Holding throughout (assay type): functional
Assay [1] can be described thus: Antitumor activity against mouse EAC cells assessed as inhibition of cell viability at 100 ug/ml by Trypan blue assay. To be noted: Ehrlich. Put shortly: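 EAC cells were taken by needle aspiration of ascitic fluid from preinoculated mice and diluted 1:10 in saline. Then 0.1 mL of cell suspension, 0.8 mL RPMI 1640 and 0.1 mL compound were incubated 2 h at 37 °C. Dead cells were counted by trypan blue exclusion, and % non-viable = non-viable/total cells × 100.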

The next assay concerns Escherichia coli. The experiment in a line: Antibacterial activity against Escherichia coli NCTC 10416 at 5 mg/ml after 24 hrs by agar disc diffusion method. To be noted: NCTC 10416, 24 h, read-out: DIZ. The gist of the method:
(§1)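 Agar well-diffusion using 1 cm wells, each loaded with 100 of compound solution (5 mg/mL in DMF). Bacteria were maintained on nutrient agar and plated as a standard suspension. Plates were incubated 24 h at 35 °C, and inhibition zone diameters were measured.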
A general note: In agar diffusion tests the substance spreads into inoculated agar from a disc or well.

In the next assay the test system is Micrococcus luteus. The experiment in a line: Antibacterial activity against Sarcina lutea ATCC 934 at 5 mg/ml after 24 hrs by agar disc diffusion method. To be noted: ATCC 934, 24 h, read-out: DIZ. Put shortly: as §1
For another assay, the system named is Bacillus subtilis. The experiment in a line: Antibacterial activity against Bacillus subtilis NCTC 1040 at 5 mg/ml after 24 hrs by agar disc diffusion method. Particulars: NCTC 1040, 24 h, read-out: DIZ. Put shortly:
as §1

Another assay deals with Staphylococcus aureus. The experiment in a line: Antibacterial activity against Staphylococcus aureus NCTC 7447 at 5 mg/ml after 24 hrs by agar disc diffusion method. To be noted: NCTC 7447, 24 h, read-out: DIZ. Put shortly:
as §1

The test system of the next assay is Candida albicans. The assay can be described thus: Antifungal activity against Candida albicans IMRU 3669 at 5 mg/ml by agar disc diffusion method. To be noted: read-out: DIZ.
Another assay deals with Aspergillus flavus. The assay can be described thus: Antifungal activity against Aspergillus flavus at 5 mg/ml by agar disc diffusion method. To be noted: read-out: DIZ.

Usually inhibition stands for the percentage by which the read-out fell short of the control. Take `CSc1ccc(N2C(=N)C(=S)N(c3ccc(Br)cc3)C2=O)cc1`: in assay [1], the inhibition at 100 µg/mL came to 40%. Moreover, the zone of inhibition at 5000 µg/mL with Escherichia coli is 15.5 mm; in the assay on Micrococcus luteus, 15 mm; with Bacillus subtilis, 19.5 mm; in the assay with Staphylococcus aureus it was 19 mm; with Candida albicans, 16 mm; in the assay with Aspergillus flavus, 15 mm.
Turning to `CSc1ccc(N2C(=N)C(=S)N(c3ccccc3)C2=O)cc1`, the inhibition at 100 µg/mL in assay [1] amounted to 1%. Also, the zone of inhibition at 5000 µg/mL stood at 25.5 mm in the assay on Escherichia coli; 25 mm in the assay on Micrococcus luteus; 23.5 mm in the assay on Bacillus subtilis; 24 mm in the assay with Staphylococcus aureus; 24 mm in the assay on Candida albicans; 18 mm in the assay on Aspergillus flavus.
Consider `CSc1ccc(N2C(=N)C(=S)N(c3ccc(I)cc3)C2=O)cc1`, for which the inhibition at 100 µg/mL in assay [1] is 10%. The zone of inhibition at 5000 µg/mL in the assay with Escherichia coli was determined as 14.5 mm; in the assay with Micrococcus luteus, 14 mm; in the assay with Bacillus subtilis, 16 mm; with Staphylococcus aureus it was 16.5 mm; in the assay with Candida albicans, 16.5 mm; in the assay on Aspergillus flavus, 15 mm.
As for `COc1ccc(N2C(=N)C(=S)N(c3ccc(Br)cc3)C2=O)cc1`, the inhibition at 100 µg/mL in assay [1] is 10%. The zone of inhibition at 5000 µg/mL in the assay on Escherichia coli came out at 16 mm; with Micrococcus luteus it was 19 mm; with Bacillus subtilis it was 18 mm; in the assay with Staphylococcus aureus, 13 mm; with Candida albicans, 12 mm; in the assay with Aspergillus flavus it was 18 mm.
On to `COc1ccc(N2C(=N)C(=S)N(c3ccccc3)C2=O)cc1`, for which, in assay [1], the inhibition at 100 µg/mL was determined as 50%. For the same compound, the zone of inhibition at 5000 µg/mL in the assay with Escherichia coli came out at 25 mm; in the assay with Micrococcus luteus it was 25 mm; in the assay with Bacillus subtilis, 19 mm; with Staphylococcus aureus it was 18 mm; in the assay on Candida albicans it was 21 mm; in the assay on Aspergillus flavus, 18 mm.
Take `Cc1ccc(N2C(=N)C(=S)N(c3ccc(Br)cc3)C2=O)cc1`: the inhibition at 100 µg/mL in assay [1] was found to be 20%. For the same compound, the zone of inhibition at 5000 µg/mL in the assay with Escherichia coli came out at 16.5 mm; in the assay on Micrococcus luteus, 14 mm; in the assay on Bacillus subtilis, 18 mm; in the assay with Staphylococcus aureus it was 18 mm; with Candida albicans, 14 mm; in the assay on Aspergillus flavus it was 15 mm.
`COc1ccc(N2C(=N)C(=S)N(c3ccc(I)cc3)C2=O)cc1`: the inhibition at 100 µg/mL in assay [1] came out at 20%. Further, the zone of inhibition at 5000 µg/mL is 19 mm in the assay with Escherichia coli; 18 mm in the assay with Micrococcus luteus; 19.5 mm in the assay on Bacillus subtilis; 18.5 mm in the assay with Staphylococcus aureus; 23 mm in the assay on Candida albicans; 18 mm in the assay on Aspergillus flavus.
Regarding `Cc1ccc(N2C(=N)C(=S)N(c3ccc(Cl)cc3)C2=O)cc1`, the inhibition at 100 µg/mL in assay [1] was found to be 10%. The zone of inhibition at 5000 µg/mL turned out to be 17 mm in the assay with Escherichia coli; 21 mm in the assay with Micrococcus luteus; 16 mm in the assay on Bacillus subtilis; 12 mm in the assay on Staphylococcus aureus; 12 mm in the assay with Candida albicans; 14 mm in the assay on Aspergillus flavus.
For the compound `COc1ccc(N2C(=N)C(=S)N(c3ccc(Cl)cc3)C2=O)cc1`, the inhibition at 100 µg/mL in assay [1] was 0.5%. The zone of inhibition at 5000 µg/mL in the assay on Escherichia coli is 23.5 mm; in the assay with Micrococcus luteus, 22 mm; with Bacillus subtilis, 20 mm; in the assay with Staphylococcus aureus it was 19.5 mm; in the assay with Candida albicans it was 22 mm; in the assay with Aspergillus flavus it was 17.5 mm.
On to `Cc1ccc(N2C(=N)C(=S)N(c3ccc(I)cc3)C2=O)cc1`, for which the inhibition at 100 µg/mL in assay [1] worked out at 40%. The zone of inhibition at 5000 µg/mL was 14 mm with Escherichia coli; 13 mm in the assay on Micrococcus luteus; 16.5 mm in the assay on Bacillus subtilis; 17 mm in the assay with Staphylococcus aureus; 17 mm in the assay with Candida albicans; 14 mm with Aspergillus flavus.
As for `Cc1ccc(N2C(=N)C(=S)N(c3ccccc3)C2=O)cc1`, the inhibition at 100 µg/mL in assay [1] was found to be 10%. Further, the zone of inhibition at 5000 µg/mL with Escherichia coli amounted to 20 mm; in the assay on Micrococcus luteus it was 18 mm; in the assay with Bacillus subtilis, 21 mm; in the assay with Staphylococcus aureus, 21.5 mm; in the assay on Candida albicans it was 22 mm; in the assay with Aspergillus flavus, 15 mm.
Consider `CSc1ccc(N2C(=N)C(=S)N(c3ccc(Cl)cc3)C2=O)cc1`, for which, in assay [1], the inhibition at 100 µg/mL was 20%. Further, the zone of inhibition at 5000 µg/mL with Escherichia coli was 15.5 mm; in the assay with Micrococcus luteus, 15 mm; in the assay on Bacillus subtilis, 16.5 mm; in the assay with Staphylococcus aureus, 16 mm; with Candida albicans it was 16.5 mm; in the assay on Aspergillus flavus, 15 mm.
With `N=C1C(=S)N(c2ccc(Br)cc2)C(=O)N1Cc1ccccc1`, the inhibition at 100 µg/mL in assay [1] is 45%. Moreover, the zone of inhibition at 5000 µg/mL was 18.5 mm in the assay on Escherichia coli; 18 mm with Micrococcus luteus; 17 mm in the assay with Bacillus subtilis; 15.5 mm in the assay on Staphylococcus aureus; 17 mm in the assay with Candida albicans; 15 mm in the assay with Aspergillus flavus.
For the compound `N=C1C(=S)N(c2ccc(I)cc2)C(=O)N1Cc1ccccc1`, the inhibition at 100 µg/mL in assay [1] is 30%. Also, the zone of inhibition at 5000 µg/mL with Escherichia coli was found to be 14 mm; in the assay on Micrococcus luteus, 12 mm; in the assay on Bacillus subtilis, 15 mm; in the assay on Staphylococcus aureus, 15 mm; with Candida albicans, 13 mm; with Aspergillus flavus, 15 mm.

The values are drawn from ChEMBL document CHEMBL1782009, “Synthesis and characterization of new types of halogenated and alkylated imidazolidineiminothiones and a comparative study of their antitumor, antibacterial, and antifungal activities” (Eur J Med Chem, 2011).
